From ChEMBL document CHEMBL2390886, “Guaifenesin derivatives promote neurite outgrowth and protect diabetic mice from neuropathy” (J Med Chem, 2013)
Activity calls are given as the source filed them. The rule behind the calls is not given here.

Key:
[1] = test system: DRG neuron; test: Neuroprotective activity in Sprague-Dawley rat DRG neurons assessed as enhancement of neurite outgrowth at 0.01 to 1 uM after 24 hrs by confocal microscopic analysis; format: functional
Outline: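 DRG from adult male Sprague-Dawley rats dissociated; neurons cultured in defined Hams medium. Test agent incubated 24 h, then DIC images captured by confocal microscopy. Total neurite length per neuron measured morphometrically with a Weibel grid as crosspoints per cell, relative to control neurons of the same preparation. Mean ± SEM of 6 replicate cultures; one-way ANOVA with Tukey's post hoc test.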

[2] = Permeability of the compound after 5 hrs by PAMPA; format: ADME; conditions: read-out: permeability
Outline: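 Precoated PAMPA plate warmed to room temperature. Donor: 25 μM compound in 5% DMSO/PBS; acceptor: 5% DMSO/PBS. Incubated 5 h at 25 °C in water bath. Donor and acceptor samples quantified by LC−MS/MS against calibration standards; mass retention also determined. Propranolol control.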

[3] = Metabolic stability in human liver microsomes assessed as compound remaining at 2 uM after 1 hr by LC-MS/MS analysis; format: ADME, Microsome; conditions: read-out: Stability
Outline: (§1)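 2 μM compound incubated with mouse or human liver microsomes plus excess NADPH at 37 °C in a shaking water bath for 0 and 60 min (n = 6). Quenched with 2 volumes acetonitrile, centrifuged, supernatant diluted 1:1 with water, analysed by LC−MS/MS as % remaining. Propranolol control.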

[4] = Metabolic stability in mouse liver microsomes assessed as compound remaining at 2 uM after 1 hr by LC-MS/MS analysis; format: ADME, Microsome; conditions: read-out: Stability; outline: as §1
[5] = test system: DRG neuron; test: Neuroprotective activity in Sprague-Dawley rat DRG neurons assessed as enhancement of neurite outgrowth up to 1 uM after 24 hrs by confocal microscopic analysis; format: functional
Outline: (§2)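 Dissociated DRG neurons from adult male Sprague−Dawley rats cultured in defined medium with compound for 24 h. DIC images by confocal microscopy. Total neurite length per cell scored with Weibel-grid morphometry as intersects per cell, compared with control neurons of the same preparation. n = 6 replicate cultures; mean ± SEM; one-way ANOVA with Tukey's test.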

[6] = test system: Mus musculus; test: Toxicity in C57BL/6J mouse assessed as change in body weight at 10 to 100 mg/kg/day, po administered 6 days per week for 4 weeks (reference value: 26.7 +/- 0.4 g); format: organism-based; set-up: route oral; conditions: in vivo
[7] = Cmax in C57BL/6J mouse at 10 mg/kg, po by LC-MS/MS analysis; format: ADME, organism-based; set-up: dose 10 mg/kg, route oral; conditions: in vivo
Outline: (§3)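 Single oral dose […] given to control and STZ-diabetic mice; plasma analysed by LC−MS/MS. Samples vortexed 2 min, centrifuged, organic layer dried under N2 at room temperature and reconstituted in 0.2% TFA in MeOH/water 20:80. Standards 20–100 000 nM in water; internal standard response variable, not used for quantification.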

[8] = test system: DRG neuron; test: Neuroprotective activity in Sprague-Dawley rat DRG neurons assessed as sprouting of neurites at 1 uM after 24 hrs by confocal microscopic analysis; format: functional; outline: as §2
[9] = test system: DRG neuron; test: Neuroprotective activity in Sprague-Dawley rat DRG neurons assessed as enhancement of neurite outgrowth at >10 nM after 24 hrs by confocal microscopic analysis; format: functional; outline: as §2
[10] = test system: Mus musculus; test: Antidiabetic activity in streptozotocin-induced C57BL/6J mouse diabetic neuropathy model assessed as effect on hyperglycemia at 10 to 100 mg/kg/day, po administered 6 days per week for 4 weeks; format: functional, organism-based
Outline: (§4)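 Type 1 diabetes induced in fasted mice by ip STZ 90 mg/kg in sterile citrate buffer on 2 consecutive days, confirmed 4 days later and at study end by tail-prick blood glucose (reflectance meter). Compound or vehicle (water) by oral gavage 6 days/week from diabetes onset for 4 weeks. Body weight, glucose, and sciatic MNCV recorded. MNCV taken at 37 °C under isoflurane, stimulating at sciatic notch and Achilles tendon (5 V, 0.05 ms square wave), recording in ipsilateral paw interosseus muscles. n = 10−12/group; mean ± SEM; one-way ANOVA with Dunnett's test.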

[11] = Tmax in streptozotocin-induced C57BL/6J mouse diabetic neuropathy model at 10 mg/kg, po by LC-MS/MS analysis; format: ADME, organism-based; set-up: dose 10 mg/kg, route oral; conditions: in vivo; outline: as §3
[12] = test system: Mus musculus; test: Neuroprotective activity in streptozotocin-induced C57BL/6J mouse diabetic neuropathy model assessed as prevention of motor neuron conduction velocity slowing at 10 to 100 mg/kg/day, po administered 6 days per week for 4 weeks; format: functional, organism-based; outline: as §4
[13] = Tmax in C57BL/6J mouse at 10 mg/kg, po by LC-MS/MS analysis; format: ADME, organism-based; set-up: dose 10 mg/kg, route oral; conditions: in vivo; outline: as §3
[14] = test system: Mus musculus; test: Toxicity in C57BL/6J mouse sciatic nerve assessed as motor neuron conduction velocity at 10 to 100 mg/kg/day, po administered 6 days per week for 4 weeks (reference value: 35.6 +/- 1.1 m/s); format: organism-based; set-up: route oral; conditions: in vivo
[15] = AUC (0 to t) in C57BL/6J mouse at 10 mg/kg, po by LC-MS/MS analysis; format: ADME, organism-based; set-up: dose 10 mg/kg, route oral; conditions: plasma; outline: as §3
[16] = Cmax in streptozotocin-induced C57BL/6J mouse diabetic neuropathy model at 10 mg/kg, po by LC-MS/MS analysis; format: ADME, organism-based; set-up: dose 10 mg/kg, route oral; conditions: in vivo; outline: as §3
[17] = AUC (0 to t) in streptozotocin-induced C57BL/6J mouse diabetic neuropathy model at 10 mg/kg, po by LC-MS/MS analysis; format: ADME, organism-based; set-up: dose 10 mg/kg, route oral; conditions: in vivo; outline: as §3
[18] = test system: Mus musculus; test: Toxicity in C57BL/6J mouse assessed as unusual behavior at 10 to 100 mg/kg/day, po administered 6 days per week for 4 weeks; format: organism-based; set-up: route oral; conditions: in vivo
[19] = test system: Mus musculus; test: Antidiabetic activity in streptozotocin-induced C57BL/6J mouse diabetic neuropathy model assessed as effect on weight loss at 10 to 100 mg/kg/day, po administered 6 days per week for 4 weeks; format: functional, organism-based; outline: as §4
[20] = test system: Mus musculus; test: Neuroprotective activity in streptozotocin-induced C57BL/6J mouse diabetic neuropathy model assessed as prevention of motor neuron conduction velocity slowing at 1 to 10 mg/kg/day, po administered 6 days per week for 4 weeks; format: functional, organism-based; outline: as §4
[21] = test system: Mus musculus; test: Antidiabetic activity in streptozotocin-induced C57BL/6J mouse diabetic neuropathy model assessed as effect on hyperglycemia at 1 to 10 mg/kg/day, po administered 6 days per week for 4 weeks; format: functional, organism-based; outline: as §4
[22] = test system: DRG neuron; test: Neuroprotective activity in Sprague-Dawley rat DRG neurons assessed as enhancement of neurite outgrowth at 0.01 uM after 24 hrs by confocal microscopic analysis; format: functional; outline: as §2
[23] = test system: Mus musculus; test: Antidiabetic activity in streptozotocin-induced C57BL/6J mouse diabetic neuropathy model assessed as effect on weight loss at 1 to 10 mg/kg/day, po administered 6 days per week for 4 weeks; format: functional, organism-based; outline: as §4

For `COc1ccccc1OC[C@@H](O)CF`, the Activity [1] was “inactive”.
In the case of `COc1ccccc1OC[C@@H](O)CO`, the Papp at 5 h [2] is reported as 8.2 ×10⁻⁶ cm/s, the remaining at 1 h, 2 µM [3] is reported as 94.8% and the Activity [1] is reported as “inactive”. It also gave a remaining at 1 h, 2 µM [4] of 92.9%.
In the case of `COc1ccccc1NCC(O)CO` (racemic), the Activity [5] is reported as “inactive”.
In the case of `COc1ccccc1OCC(O)CO` (racemic) [GUAIFENESIN], the Activity [6] is reported as 27.1 g, the Cmax [7] is reported as 5.28 µM and the Activity [8] is reported as “Active”. For the same compound, the Activity [9] was “Active”, the Activity [10] was “inactive” and the Tmax [11] was 4.98 min. The Activity [12] was “Active”, the Tmax [13] was 4.98 min and the Activity [14] was 35.1 meter/s. It also gave an AUC(0-t) [15] of 2.73 µM·h, a Cmax [16] of 5.27 µM and an AUC(0-t) [17] of 1.91 µM·h. For the same compound, the Activity [18] was “Non-toxic” and the Activity [19] was “inactive”.
For `Cc1ccccc1OCC(O)CO` (racemic), the Activity [1] was “Active”.
In the case of `CCc1ccccc1OCC(O)CO` (stereo not given), the Activity [1] is reported as “inactive”.
In the case of `COc1ccccc1OC[C@H](O)CO`, the Cmax [7] is reported as 0.44 µM, the Activity [20] is reported as “Active” and the Tmax [11] is reported as 10 min. The Papp at 5 h [2] was 6.3 ×10⁻⁶ cm/s, the Tmax [13] was 10 min and the Activity [21] was “inactive”. The remaining at 1 h, 2 µM [3] was 97.4%, the AUC(0-t) [15] was 0.737 µM·h and the Activity [22] was “Active”. For the same compound, the Cmax [16] was 0.741 µM, the AUC(0-t) [17] was 0.746 µM·h and the remaining at 1 h, 2 µM [4] was 92.4%. For the same compound, the Activity [23] was “inactive”.
